Screening results from PubChem BioAssay.
Shown are actives, neighbours in structure and some others; about 4% of the full set was active somewhere.
TAAR1 antag = antagonists of human TAAR1 | inhibition, % at 3 µM | CHO RD-HGA16 TAAR1, Fluo-8 calcium fluorescence, antagonist | 360,000 tested, 1.5% active | AID 624466;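 active = inhibition above a per-plate cutoff, the mean inhibition of test compounds on that plate plus 3 SD, cut at about 49% in these data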
Target sequence (Q96RJ0 whole entry, looked up): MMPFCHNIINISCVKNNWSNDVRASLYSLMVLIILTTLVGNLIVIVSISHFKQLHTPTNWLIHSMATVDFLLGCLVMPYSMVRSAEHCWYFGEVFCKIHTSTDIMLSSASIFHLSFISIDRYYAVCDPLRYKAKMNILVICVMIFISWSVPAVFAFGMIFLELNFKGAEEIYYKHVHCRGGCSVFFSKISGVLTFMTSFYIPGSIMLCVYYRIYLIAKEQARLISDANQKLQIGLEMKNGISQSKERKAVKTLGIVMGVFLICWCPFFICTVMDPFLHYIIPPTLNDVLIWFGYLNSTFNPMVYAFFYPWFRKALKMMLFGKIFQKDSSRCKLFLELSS
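Assay system: CHO-derived RD-HGA16 cells stably expressing human TAAR1 plus Gα16. Timing: 140 s kinetic read after compound, 140 s after agonist. Technique: kinetic Fluo-8 calcium fluorescence measurement. Measure: % inhibition of agonist calcium response.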
NTR1 agonist = NTR1 (human) agonism; P30989; NTR1-U2OS beta-arrestin-GFP spot imaging, agonist mode; activation, % at 20 µM; 330,000 tested, 0.17% active; AID 493036;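 active = activation at or above 40% of the spot to cytoplasm intensity ratio, with at least 20 cells analyzed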
Target sequence (P30989 whole entry, looked up): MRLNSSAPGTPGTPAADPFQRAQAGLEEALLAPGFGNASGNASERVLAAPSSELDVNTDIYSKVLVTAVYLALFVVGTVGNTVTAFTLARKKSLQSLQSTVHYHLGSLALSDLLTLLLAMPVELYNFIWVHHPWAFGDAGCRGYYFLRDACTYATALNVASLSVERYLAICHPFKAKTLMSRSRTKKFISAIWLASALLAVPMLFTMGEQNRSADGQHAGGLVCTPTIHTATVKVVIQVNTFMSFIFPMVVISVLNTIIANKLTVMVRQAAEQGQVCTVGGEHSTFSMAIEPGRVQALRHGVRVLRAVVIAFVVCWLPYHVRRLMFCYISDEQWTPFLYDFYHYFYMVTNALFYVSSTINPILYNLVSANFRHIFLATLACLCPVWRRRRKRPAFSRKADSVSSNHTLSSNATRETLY
CHO parental Ca = counter-screen for OX1R antagonists: effect in parental CHO cells; 330,000 tested, 0.63% active; parental CHO-K1, ATP-induced calcium, Fluo-8 fluorescence; inhibition, % at 5.6 µM; AID 463079;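 active = inhibition above that plate's mean sample inhibition plus 3 SD, cut at about 26% in these data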
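Assay system: untransfected parental CHO cell line. Also added: ATP agonist challenge. Dosing: one dose, 5.6 µM nominal. Measured by: Fluo-8 fluorescence. Read-out: % inhibition. Benchmarks: ATP wells versus no-ATP DMSO wells. Repeats: no replicates.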
OX1R antag-1 = antagonists of human orexin 1 receptor. O43613. CHO/OX1R cells, Fluo-8 calcium fluorescence, orexin A. inhibition, % at 5 µM. 330,000 tested, 0.43% active. AID 434989;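 active = inhibition above its plate's threshold, mean inhibition of all tested compounds on the plate plus 3 SD, cut at about 37% in these data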
OX1R antag-2 = OX1R (human) antagonism; O43613; OX1R-expressing cells, FRET antagonist read-out; inhibition, % at 6.6 µM; 330,000 tested, 1.8% active; AID 485270; in the data active = inhibition mostly above about 38%, no sharp cut-off; inactive = mostly below about 40%
TAAR1 agonist = agonists of human TAAR1. 360,000 tested, 0.99% active. activation, % at 3 µM. CHO RD-HGA16 TAAR1, Fluo-8 calcium fluorescence; vehicle wells 0%, saturating PEA agonist 100%. Q96RJ0;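 active = activation above the mean activation of all test compounds in the run plus 3 SD, cut at about 38% in these data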
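Benchmarks: low control DMSO, high control PEA (EC100); System: CHO RD-HGA16 cells carrying human TAAR1 plus Gα16; Detection: Fluo-8 fluorescence, 5 s baseline then 140 s kinetic read; Schedule: 17-24 h plating, Fluo-8 75 min 37 °C, 30 min RT; Read-out basis: % activation from peak over basal fluorescence ratio, DMSO-to-PEA scaled.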
nonsel antag count = counter-screen for TAAR1 antagonists: nonselective antagonists; inhibition, % at 3 µM; shares compounds with TAAR1 antag; counterscreen cell line, calcium fluorescence, antagonist mode; 2,400 tested, 77% active; AID 651780; in the data active = inhibition above about 22%;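 note: CHO-Ga16 host cells stimulated with ATP at an EC80 level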
TAAR1 ant conf = human TAAR1 antagonism, confirmed; TAAR1-expressing cells, fluorescence antagonist read-out; 2,400 tested, 40% active; shares compounds with TAAR1 antag; inhibition, % at 3 µM; in the data active = inhibition above about 49%;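 note: CHO-Ga16 host cells challenged with agonist PEA near its EC80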
Ga16 ag counter = counter-screen for TAAR1 antagonists: nonselective Ga16 agonists; shares compounds with TAAR1 antag; Ga16-expressing cells, calcium fluorescence, agonist counterscreen; activation, % at 3 µM; 2,400 tested, 18% active; in the data active = activation above about 12%
TAAR1 ag count = counter-screen for human TAAR1 antagonists: TAAR1 agonists; shares compounds with TAAR1 antag; AID 651955; 2,400 tested, 2% active; activation, % at 3 µM; hTAAR1 cell line, fluorescence activation, agonist mode; in the data active = activation above about 37%;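 note: CHO cells stably expressing TAAR1 with calcium dye readout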
Of the large screens only hits and unclear results are named; the others gave an inactive call (follow-up assays come after a bar, where shown).

Cn1c(CCn2ccccc2=O)nc2cc(NC(=O)COc3ccccc3)ccc21	none
COc1ccc(C2CC(c3ccccc3)=NN2C(=O)COC(=O)CNC(=O)c2ccccc2)cc1 (stereo unspecified)	TAAR1 antag 66.7 | nonsel antag count 43.0 | TAAR1 ant conf 54.3 | Ga16 ag counter 21.8 | TAAR1 ag count inactive
O=C(CSc1ccc(Cl)cc1)N/N=C/c1ccc([N+](=O)[O-])o1	none
O=C1NC[C@H](c2ccccc2)OC(=O)[C@H](Cc2ccc(F)cc2)C/C=C\C[C@@H]1CC(=O)N(CCO)Cc1ccccc1	TAAR1 antag 77.2 | nonsel antag count 31.6 | TAAR1 ant conf inactive | Ga16 ag counter inactive | TAAR1 ag count inactive
N#C/C(=C\c1ccc(-c2ccc(C(=O)O)cc2)o1)C(=O)Nc1ccc(F)cc1	TAAR1 antag 70 (no result: NTR1 agonist) | nonsel antag count 33 | TAAR1 ant conf inactive | Ga16 ag counter 17 | TAAR1 ag count inactive
O=C(NNC(=O)c1cccc2ccccc12)c1ccccc1O	none
CCc1nc(SCC(=O)NC2CCCC2)c2oc3ccccc3c2n1	none
CC1CCN(C(=O)c2[nH]cnc2C(=O)N(C)CCO)CC1	none (no result: NTR1 agonist, CHO parental Ca, OX1R antag-1, OX1R antag-2)
CNC(=O)c1c(NC(=O)C2=COCCO2)sc2c1CCCC2	none
O=C(/C=C/c1cccc(F)c1)c1ccc(N2CCOCC2)cc1	none
Cn1c(CSCc2ccc(Cl)cc2)nnc1SCC(=O)Nc1nccs1	TAAR1 antag 61 | nonsel antag count 42 | TAAR1 ant conf 56 | Ga16 ag counter 17 | TAAR1 ag count inactive
CCOC(=O)c1c(NC(=O)CC)sc(C(=O)NC2CCCC2)c1C	none
CC1=C(C(=O)OCc2ccccc2)C(c2cccc([N+](=O)[O-])c2)NC(=O)N1 (stereo unspecified)	none
CCc1c(C#N)c(SCCC(=O)Nc2ccc(F)cc2)nc2c1C(=O)CC(C)(C)C2	TAAR1 antag 74 | nonsel antag count 33 | TAAR1 ant conf 72 | Ga16 ag counter inactive | TAAR1 ag count inactive
O=C(NCc1ccccc1)C1CCCN(S(=O)(=O)c2cccc3nsnc23)C1 (stereo unspecified)	none
COc1ccc(-c2csc3nc(-c4cccnc4)nc(N4CCC(C(N)=O)CC4)c23)cc1OC	TAAR1 antag 52.5 | nonsel antag count inactive | TAAR1 ant conf inactive | Ga16 ag counter inactive | TAAR1 ag count inactive
Cc1cc(Nc2cccc(F)c2)nc(NCc2ccccc2)n1	none
CCC(C)Nc1ncnc2c1cnn2Cc1ccc(Cl)cc1 (stereo unspecified)	TAAR1 antag 55.1 | nonsel antag count inactive | TAAR1 ant conf inactive | Ga16 ag counter 13.2 | TAAR1 ag count inactive
CCc1ccc(NC(=O)C2=CC(c3ccc(OC)c(OC)c3)=NS(=O)(=O)N2C)cc1	TAAR1 antag 68 | nonsel antag count 33 | TAAR1 ant conf inactive | Ga16 ag counter inactive | TAAR1 ag count inactive
COc1ccc(C(=O)c2cnc3ccccc3c2-c2ccccc2)cc1	TAAR1 antag 57 | nonsel antag count inactive | TAAR1 ant conf inactive | Ga16 ag counter inactive | TAAR1 ag count inactive
CCOc1ccc(C(=O)Nc2cc(-c3nc4ccccc4[nH]3)ccc2C)cc1[N+](=O)[O-]	none
CCN(CC)c1ccc(S(=O)(=O)N2CCOCC2)cc1NC(=O)CSc1nnc(N)s1	none
Cc1ccc(-c2csc(N3CCC[C@@H]3C(=O)NCCn3c(-c4ccncc4)nc4ccccc43)n2)cc1	TAAR1 antag 62.4 | nonsel antag count 26.1 | TAAR1 ant conf 49.5 | Ga16 ag counter inactive | TAAR1 ag count inactive
Cn1cnc([N+](=O)[O-])c1S(=O)(=O)Oc1cccc2ccccc12	none (no result: NTR1 agonist, CHO parental Ca, OX1R antag-1, OX1R antag-2)
O=C(NCCCN1CCOCC1)c1ccccc1N1C(=O)[C@@H]2Cc3c([nH]c4ccccc34)C(c3ccc(F)cc3)N2C1=O (stereo partly specified)	TAAR1 antag 72.8 | nonsel antag count 26.4 | TAAR1 ant conf inactive | Ga16 ag counter inactive | TAAR1 ag count inactive
COc1ccc(CCNc2oc(COc3ccc(Br)cc3)nc2C#N)cc1OC	TAAR1 antag 93 | nonsel antag count 47 | TAAR1 ant conf 65 | Ga16 ag counter inactive | TAAR1 ag count inactive
Cc1ccc(N(CC(=O)NC2CCCC2)C(=O)CNC(=O)c2cccs2)cc1C	none
COc1ccccc1/C=C/C(=O)NC(=S)N(C)C1CCCCC1	TAAR1 antag 68.5 | nonsel antag count 33.0 | TAAR1 ant conf inactive | Ga16 ag counter inactive | TAAR1 ag count inactive
O=C(Cc1ccccc1F)NC1CCCN(Cc2ccc(Cl)cc2)C1 (stereo unspecified)	none
COc1ccc(S(=O)(=O)N(CC(=O)Nc2ccc3c(c2)OCO3)c2ccccc2OC)cc1	TAAR1 antag 69 | nonsel antag count 27 | TAAR1 ant conf 56 | Ga16 ag counter inactive | TAAR1 ag count inactive
CN1CCc2c(c3ccccc3n2Cc2ccccc2)C1	none
Cc1cccc2cc(C3CC(c4cccs4)=NN3S(C)(=O)=O)c(Cl)nc12 (stereo unspecified)	TAAR1 antag 83 | nonsel antag count inactive | TAAR1 ant conf inactive | Ga16 ag counter inactive | TAAR1 ag count inactive
O=C1NC[C@@H](c2ccccc2)OC(=O)[C@H](Cc2ccc(F)cc2)C/C=C\C[C@@H]1CC(=O)N(CCO)Cc1ccccc1	TAAR1 antag 66.6 | nonsel antag count inactive | TAAR1 ant conf inactive | Ga16 ag counter inactive | TAAR1 ag count inactive
Cc1cccc(N2CCN(C3=NC(=O)/C(=C\c4cn[nH]c4-c4ccccc4)S3)CC2)c1	TAAR1 antag 61 | nonsel antag count 41 | TAAR1 ant conf 59 | Ga16 ag counter inactive | TAAR1 ag count inactive
CCOC(=O)CN(C#N)c1nc(N(C)C)nc(N(C)C)n1	none
COc1ccc2c(c1)c(=O)oc1c(C)c(OC(C)C(=O)N[C@@H](Cc3c[nH]c4ccc(O)cc34)C(=O)O)ccc12 (stereo partly specified)	none
O=C(Nc1nccs1)c1nc[nH]c1C(=O)NCc1ccccc1	none
CC(C)C[C@H]1CN([C@@H](Cc2ccccc2)CN2CCC[C@H]2CN2C(=O)C(=O)NC[C@@H]2Cc2ccc(O)cc2)C(=O)C(=O)N1CCc1ccccc1	none (no result: NTR1 agonist, CHO parental Ca, OX1R antag-1, OX1R antag-2)
CCOCc1c(C(=O)NC2=Nc3ccccc3NC(CC)=C2C(=O)OCC)oc2ccccc12	TAAR1 antag 61, OX1R antag-2 40 | nonsel antag count 30 | TAAR1 ant conf 55 | Ga16 ag counter inactive | TAAR1 ag count inactive
O=C(Nc1nc(-c2ccc3c(c2)OCCO3)cs1)c1ccco1	none
